These results are taken from ChEMBL document CHEMBL3352121, “Modulation of Activity Profiles for Largazole-Based HDAC Inhibitors through Alteration of Prodrug Properties” (ACS Med Chem Lett, 2014).

SMILES strings stand for the structures. Activity calls are given as the source filed them. The rule behind the calls is not given here.

The test system of series [1] is HCT-116. In words: In vivo inhibition of HDAC in tumor of human HCT116 cells xenografted nu/nu mouse assessed as increase in histone hyperacetylation at 50 mg/kg, ip after 4 hrs by immunoblotting method. It is filed as functional, organism-based. On the set-up: dose 50 mg/kg. Summed up:
(§1)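 HCT116 xenograft mice were dosed intraperitoneally at 10 or 50 mg/kg. Tumors were excised after 4, 12 and 24 h, n = 2. Histone hyperacetylation in tumor tissue was assessed by immunoblotting.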

Series [2] concerns HCT-116. Put plainly: In vivo inhibition of HDAC in tumor of human HCT116 cells xenografted nu/nu mouse assessed as increase in histone hyperacetylation at 50 mg/kg, ip after 4 to 24 hrs by immunoblotting method. More on the design: dose 50 mg/kg. The series is classed as functional, organism-based. Summed up:
as §1

The nature of series [3]: Drug metabolism in human HCT116 cells protein lysate solution assessed as largazole thiol formation at 25 ug/mL after 30 mins by HPLC-MS method. It is filed as ADME, cell-based. The settings on record: hct-116, 0.5 h.
A further series concerns Serum. Put plainly: Drug metabolism in mouse serum assessed as largazole thiol formation after 0.25 to 1440 mins by HPLC-MS method. The series is classed as ADME, cell-free.
The target of series [4] is Histone deacetylase (Homo sapiens) (UniProt Q13547+O15379+Q9UBN7+Q92769+Q9UQL6+Q8WUI4+Q9BY41+Q96DB2+P56524+Q9UKV0+Q969S8). Put plainly: Inhibition of HDAC in human HCT116 cells assessed as increase in histone H3 (Lys9/14) hyperacetylation after 8 to 24 hrs by immunoblotting method. The series is classed as cell-based. The conditions noted are these: HCT-116. A digest of the protocol: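 HCT116 cells were treated across a dose range. Cellular HDAC inhibition was read as histone H3 (Lys9/14) hyperacetylation by immunoblot at 8 and 24 h post-treatment.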
A general note: Immunoblotting shows a protein as a band on a membrane.

Series [5] can be described thus: Drug metabolism in tumor of human HCT116 cells xenografted nu/nu mouse assessed as time for maximum largazole thiol level at 50 mg/kg, ip by HPLC-MS method. It is filed as ADME, organism-based, Neoplasm, HCT-116. The conditions noted are these: in vivo. More on the design: dose 50 mg/kg, route intraperitoneal. In general terms: In xenograft studies the graft and the host belong to different species.

Series [6] in a line: Drug metabolism in tumor of human HCT116 cells xenografted nu/nu mouse assessed largazole thiol formation at 50 mg/kg, po by HPLC-MS method. The conditions noted are these: in vivo.
The subject of series [7] is HCT-116. In words: In vivo inhibition of HDAC in tumor of human HCT116 cells xenografted nu/nu mouse assessed as increase in histone hyperacetylation at 10 mg/kg, ip after 4 to 24 hrs by immunoblotting method. The series is classed as functional, organism-based. More on the design: dose 10 mg/kg. Summed up: as §1
The test system of series [8] is HCT-116. In words: In vivo inhibition of HDAC in tumor of human HCT116 cells xenografted nu/nu mouse assessed as increase in histone hyperacetylation at 50 mg/kg, po after 4 to 12 hrs by immunoblotting method. It is filed as functional, organism-based. More on the design: dose 50 mg/kg. A digest of the protocol: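 Mice bearing HCT116 xenografts were dosed intraperitoneally at 10 or 50 mg/kg, or orally at 50 mg/kg. Tumors were excised at 4, 12 and 24 h. Histone hyperacetylation in the tumors was assessed by immunoblot, n = 2.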

Series [9] can be described thus: Drug metabolism in tumor of human HCT116 cells xenografted nu/nu mouse assessed as time for maximum largazole thiol level at 10 mg/kg, ip by HPLC-MS method. It is filed as ADME, organism-based, Neoplasm, HCT-116. More on the design: dose 10 mg/kg, route intraperitoneal. The settings on record: in vivo.

As to `CCCCCCCC(=O)SCC/C=C/[C@@H]1CC(=O)NCc2nc(cs2)C2=N[C@@](C)(CS2)C(=O)N[C@@H](C(C)C)C(=O)O1` [LARGAZOLE], the inhibition entry in the series with HCT-116 [1], with HCT-116 [2], in the series on HCT-116 [7] and in the series with HCT-116 [8] was “Active” throughout. The Drug metabolism entry (in series [3]; in the series with Serum; in series [6]) was “metabolite_detected” each time. In [4], the inhibition result is “Dose-dependent effect”. Also, the Tmax in [5] and in series [9] was 4 h each time.

The Tmax is the time at which the peak concentration occurs.
